Data as given in ChEMBL document CHEMBL5543129, “Peptide Inhibitor Targeting the Extraterminal Domain in BRD4 Potently Suppresses Breast Cancer Both In Vitro and In Vivo” (J Med Chem, 2024).
Activity calls are given as the source filed them. The rule behind the calls is not given here. Square brackets hold non-standard residues; d marks the D form. Peptide text beside a SMILES is read from it. Hyp = O=C(O)[C@@H]1C[C@@H](O)CN1; Ahx = NCCCCCC(=O)O

What was measured:
[1] = Downregulation of […] protein expression in human MCF7 cells assessed as fold change in remaining c-Myc level at 10 uM incubated for 24 hrs by immunoblotting analysis (reference value: 1); type: functional
Summary of the method: (§1)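 Cells treated with peptide (10 μM) for 24 h. Lysates in Tris/NaCl/EDTA/1% Triton X-100, run on 10% SDS-PAGE and immunoblotted with ECL detection. β-actin as loading control. Three repeats, quantified against untreated cells.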

Mus musculus [2] = assay: Downregulation of N-myc mRNA expression in BALB/c mouse tumor xenografted with human MCF7 cells at 25 mg/kg, ip administered every 2 days by RT-qPCR analysis; type: functional, organism-based
MDA-MB-231 [3] = assay: Inhibition of cell migration in human MDA-MB-231 cells at 10 uM incubated for 12 hrs in presence of 5 uM JQ1 by inverted microscopic assay; type: functional, cell-based
Summary of the method: (§2)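 Cells are seeded at 5 × 10^5/well and scratched at 80–90% confluence. They are kept in serum-free medium with peptide (10 μM); partner agents are JQ1 5 μM, iJMJD6 10 μM, or ICI 2.5 μM. Wound area is imaged by inverted microscope at 0 and 12 or 24 h. Wound closure % = (A0−A1)/A0 × 100. Three biological repeats.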

[4] = Toxicity in BALB/c mouse xenografted with human MDA-MB-231 cells assessed as change in lung morphology at 12.5 mg/kg, ip administered every 2 days in presence of 50 mg/kg JQ1; type: organism-based; details: in vivo, 48 h
Summary of the method: (§3)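 Female BALB/c nude mice (4–6 weeks) carried sc MDA-MB-231 xenografts (5 × 10^6 cells) and were randomized at about 50 mm3. Peptide (12.5 mg/kg ip in saline) and JQ1 (50 mg/kg ip, DMSO/10% HPBCD 1:10) were given every 2 days, alone or combined. Body weight was recorded, and heart, liver, spleen, lung and kidney morphology and weight were assessed.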

[5] = Toxicity in BALB/c mouse xenografted with human MDA-MB-231 cells assessed as change in kidney morphology at 12.5 mg/kg, ip administered every 2 days in presence of 50 mg/kg JQ1; type: organism-based; details: in vivo, 48 h; summary of the method: as §3
[6] = Downregulation of BRD4 protein expression in human MCF7 cells assessed as fold change in remaining BRD4 level at 10 uM incubated for 24 hrs by immunoblotting analysis (reference value: 1); type: functional; summary of the method: as §1
Mus musculus [7] = assay: Downregulation of BRD4 mRNA expression in BALB/c mouse tumor xenografted with human MDA-MB-231 cells at 25 mg/kg, ip administered every 2 days by RT-qPCR analysis; type: functional, organism-based
MCF7 [8] = assay: Inhibition of cell migration in human MCF7 cells at 10 uM incubated for 24 hrs by inverted microscopic assay; type: functional, cell-based; summary of the method: as §2
T47D [9] = assay: Inhibition of cell migration in human T47D cells at 10 uM incubated for 24 hrs in presence of fulvestrant by inverted microscopic analysis; type: functional, cell-based; summary of the method: as §2
MCF7 [10] = assay: Antitumor activity against human MCF7 cells xenografted in BALB/c nude mouse assessed as reduction in tumor volume at 12.5 mg/kg, ip administered every 2 days in presence of 12.5 mg/kg JMJD6 inhibitor; type: functional, organism-based
Summary of the method: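 Female BALB/c nude mice given 5 × 10^6 cells sc (MCF7 mice with E2 10^-2 M every 2 days), randomised at ~50 mm3. Peptide 12.5 mg/kg ip (saline) every 2 days, plus JQ1 50 mg/kg ip (DMSO/10% HPBCD 1:10) every 2 days or iJMJD6 12.5 mg/kg ip (DMSO/PBS 1:20). Caliper volume every 2 days; tumours weighed at the end.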

[11] = Toxicity in BALB/c mouse xenografted with human MCF7 cells assessed as change in lung at 12.5 mg/kg, ip administered every 2 days in presence of 12.5 mg/kg JMJD6 inhibitor; type: organism-based; details: in vivo, 48 h
Summary of the method: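 Female BALB/c nude mice carried MCF7 xenografts (5 × 10^6 cells sc, E2 10–2 M brushed every 2 days) and were randomized at about 50 mm3. Peptide was given at 12.5 mg/kg ip every 2 days, and iJMJD6 (DMSO/PBS 1:20) at 12.5 mg/kg ip every other day, alone or combined. Body and organ weights were recorded.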

[12] = Toxicity in BALB/c mouse xenografted with human […] assessed as body weight loss at 25 mg/kg, ip administered every 2 days; type: organism-based; details: in vivo, 48 h
Summary of the method: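 Female BALB/c nude mice (4–6 weeks) received 5 × 10^6 MCF7 cells sc in PBS, with estrogen (E2, 10–2 M) brushed on the neck every 2 days. Mice were randomized at about 50 mm3 tumor volume. Peptide in normal saline was given ip at 25 mg/kg every 2 days. Body weight was monitored.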

Mus musculus [13] = assay: Downregulation of N-myc mRNA expression in BALB/c mouse tumor xenografted with human MDA-MB-231 cells at 25 mg/kg, ip administered every 2 days by RT-qPCR analysis; type: functional, organism-based
[14] = Toxicity in BALB/c mouse xenografted with human MCF7 cells assessed as change in kidney weight at 12.5 mg/kg, ip administered every 2 days in presence of 50 mg/kg JQ1; type: organism-based; details: in vivo, 48 h
[15] = Downregulation of CCND1 protein expression in BALB/c mouse tumor xenografted with human MDA-MB-231 cells assessed as fold change in remaining CCND1 level at 25 mg/kg, ip administered every 2 days by immunoblotting analysis; type: functional
Summary of the method: (§4)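 Tumours taken from xenograft mice dosed with peptide at 25 mg/kg ip every 2 days. […] Three repeats.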

[16] = Downregulation of CCND1 protein expression in BALB/c mouse tumor xenografted with human MCF7 cells assessed as fold change in remaining CCND1 level at 25 mg/kg, ip administered every 2 days by immunoblotting analysis; type: functional; summary of the method: as §4
[17] = Toxicity in BALB/c mouse xenografted with human MDA-MB-231 cells assessed as change in heart morphology at 12.5 mg/kg, ip administered every 2 days in presence of 50 mg/kg JQ1; type: organism-based; details: in vivo, 48 h; summary of the method: as §3
[18] = Toxicity in BALB/c mouse xenografted with human MCF7 cells assessed as change in organ weight at 2.5 mg/kg, ip administered every 2 days in presence of 12.5 mg/kg fulvestrant; type: organism-based; details: in vivo, 48 h
MDA-MB-231 [19] = assay: Inhibition of cell migration in human MDA-MB-231 cells at 10 uM incubated for 24 hrs in presence of JMJD6 inhibitor by inverted microscopic analysis; type: functional, cell-based; summary of the method: as §2
[20] = Toxicity in BALB/c mouse xenografted with human MDA-MB-231 cells assessed as change in kidney weight at 12.5 mg/kg, ip administered every 2 days in presence of 50 mg/kg JQ1; type: organism-based; details: in vivo, 48 h; summary of the method: as §3
[21] = Toxicity in BALB/c mouse xenografted with human MCF7 cells assessed as change in lung weight at 12.5 mg/kg, ip administered every 2 days in presence of 50 mg/kg JQ1; type: organism-based; details: in vivo, 48 h
T47D [22] = assay: Inhibition of cell migration in human T47D cells at 10 uM incubated for 24 hrs in presence of JMJD6 inhibitor by inverted microscopic analysis; type: functional, cell-based; summary of the method: as §2
[23] = Toxicity in BALB/c mouse xenografted with human MDA-MB-231 cells assessed as change in lung weight at 12.5 mg/kg, ip administered every 2 days in presence of 50 mg/kg JQ1; type: organism-based; details: in vivo, 48 h; summary of the method: as §3

| Molecule | fold change (FC) [1] | Activity (Mus musculus [2]) | inhibition (MDA-MB-231 [3]) | Activity [4] | Activity [5] | fold change (FC) [6] | Activity (Mus musculus [7]) | inhibition (MCF7 [8]) | inhibition (T47D [9]) | Activity (MCF7 [10]) | Activity [11] | Activity [12] | Activity (Mus musculus [13]) | Activity [14] | fold change (FC) [15] | fold change (FC) [16] | Activity [17] | Activity [18] | inhibition (MDA-MB-231 [19]) | Activity [20] | other results |
| --- | --- | --- | --- | --- | --- | --- | --- | --- | --- | --- | --- | --- | --- | --- | --- | --- | --- | --- | --- | --- | --- |
| H-YGRKKRRQRRRRNQKFKCGE-OH | 0.45 | Active | Active | Non-Toxic | Non-Toxic | 1.14 | inactive | Active | Active | Active | Non-Toxic | Non-Toxic | Active | Non-Toxic | 0.28 | 0.11 | Non-Toxic | Non-Toxic | Active | Non-Toxic | Activity [21]: Non-Toxic; inhibition (T47D [22]): Active; Activity [23]: Non-Toxic |
| CC[C@H](C)[C@H](NC(=O)[C@H](Cc1ccc(O)cc1)NC(=O)[C@@H]1C[C@@H](O)CN1C(=O)[C@H](C)NC(=O)[C@@H](NC(=O)CCCCCNC(=O)[C@H](CCC(=O)O)NC(=O)CNC(=O)[C@H](CS)NC(=O)[C@H](CCCCN)NC(=O)[C@H](Cc1ccccc1)NC(=O)[C@H](CCCCN)NC(=O)[C@H](CCC(N)=O)NC(=O)[C@H](CC(N)=O)NC(=O)[C@H](CCCNC(=N)N)NC(=O)[C@H](CCCNC(=N)N)NC(=O)[C@H](CCCNC(=N)N)NC(=O)[C@H](CCCNC(=N)N)NC(=O)[C@H](CCC(N)=O)NC(=O)[C@H](CCCNC(=N)N)NC(=O)[C@H](CCCNC(=N)N)NC(=O)[C@H](CCCCN)NC(=O)[C@H](CCCCN)NC(=O)[C@H](CCCNC(=N)N)NC(=O)CNC(=O)[C@@H](N)Cc1ccc(O)cc1)[C@@H](C)CC)C(=O)O (H-YGRKKRRQRRRRNQKFKCGE[Ahx]IA[Hyp]YI-OH) | 0.53 | Active | Active | Non-Toxic | Non-Toxic | 0.63 | inactive | Active | Active | Active | Non-Toxic | Non-Toxic | Active | Non-Toxic | 0.08 | 0.09 | Non-Toxic | Non-Toxic | Active | Non-Toxic | Activity [21]: Non-Toxic; inhibition (T47D [22]): Active; Activity [23]: Non-Toxic |
